PostGolgi yeast: growth inhibition of a yeast mutant, post-Golgi transport screen. post-Golgi transport phenotypic cell assay. inhibition, % at 10 µM. actives 0.9% (n = 98,000). AID 739;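 further: yeast cells grown in 1536-well plates; yeast grown about 18 h at 30C before absorbance read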
HePTP inh: blocks human HePTP tyrosine phosphatase; actives 0.64% (n = 110,000); recombinant HePTP phosphatase activity, OD absorbance; AID 521; inhibition, % at 20 µM; in the data active means inhibition above about 50%;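 further: plate controls were vehicle for no effect and reference inhibitor for full effect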
Target sequence (P35236 whole entry, looked up): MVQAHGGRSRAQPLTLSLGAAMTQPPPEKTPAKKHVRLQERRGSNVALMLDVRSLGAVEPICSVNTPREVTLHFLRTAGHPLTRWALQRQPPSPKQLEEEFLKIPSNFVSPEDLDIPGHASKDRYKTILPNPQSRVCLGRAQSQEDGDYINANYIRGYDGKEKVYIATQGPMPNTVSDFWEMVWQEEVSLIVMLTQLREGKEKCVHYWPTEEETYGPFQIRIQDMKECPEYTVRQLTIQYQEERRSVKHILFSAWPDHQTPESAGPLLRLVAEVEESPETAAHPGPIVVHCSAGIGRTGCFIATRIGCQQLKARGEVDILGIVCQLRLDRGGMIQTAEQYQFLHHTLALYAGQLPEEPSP
PLAP activator: activators of human placental alkaline phosphatase; actives 1.2% (n = 96,000); activation fold at 20 µM; AID 696; P05187; purified PLAP enzyme, luminescent substrate read-out; hits give high values; in the data active means activation fold above about 2
tolC growth inh: growth inhibitors of E. coli BW25113 tolC mutant; growth inhibition, % at 10 µM (by protocol); OD615; actives 2.2% (n = 65,000);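 active means growth inhibition at or above a cutoff equal to the mean over every tested compound plus 3 SD, cut at about 60% in these data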;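 further: growth measured after 20 h incubation at 37 °C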
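Test system – E. coli BW25113 ΔtolC::kan, tolC deletion mutant strain · Detection – OD at 615 nm · Buffer or medium – LB with kanamycin 50 µg/mL · Times – 20 h compound exposure of bacteria at 37 °C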
PostGolgi ctrl: growth of the yeast control strain, post-Golgi counter-screen; efflux-deficient yeast background strain, growth absorbance A615, 16 h; inhibition, % at 10 µM; actives 5% (n = 98,000); AID 738
Ecoli WT expand: E. coli BW25113 growth inhibition, expanded screen; OD600 absorbance; growth inhibition, % at 100 µM; actives 0.15% (n = 98,000);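 active means growth inhibition above about 50% at one test dose, limit read from the data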;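 further: growth measured after 20 h incubation at 37 °C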
The depositor's hits bear a star; . = no result given. The list is not random: actives were taken first. Their share in the collection is about 5.4%. Unless noted, no stated cut-off is given here; in the data, active means inhibition above about 30%; inactive means the rest.

SMILES	PostGolgi yeast	HePTP inh	PLAP activator	tolC growth inh	PostGolgi ctrl	Ecoli WT expand
Cn1c(O)c(/C=C2/C=CC=N2)c(=O)n(-c2ccccc2)c1=S	.	101*	.	.	.	.
Cc1ccc(CN2C(=O)NC(=O)C3(Cc4c(nc5ccccn5c4=O)N4CCCCCC43)C2=O)cc1 (configuration not stated)	-1	7	1.3	74*	13	-8
O=C(Cc1ccccc1)N1CCN(C2CCN(Cc3ccccc3)CC2)CC1	.	8	.	.	.	.
Cc1cccc(C)c1NC(=O)c1cccn(Cc2ccc3c(c2)OC(F)(F)O3)c1=O	-11	.	1.5	.	75*	-5
Cc1ccc(-n2c(C)nc3ccccc3c2=O)cc1Cl	.	1	.	.	.	.
CCOc1cc2[nH]c(=S)n(CCCC(=O)N3CCC4(CC3)OCCO4)c(=O)c2cc1OCC	6	8	1.8	10	39*	4
CC/C(=C\C=C\C1C=CC2CCCC2C1C(=O)c1ccc[nH]1)C1OC(C(C)C(=O)O)CCC1C (configuration not stated)	.	11	.	.	.	.
CCC(C)NC(=O)c1c(N)n(Cc2ccc3c(c2)OCO3)c2nc3ccccc3nc12 (configuration not stated)	10	-10	1.7	-1	10	-8
CC12CCC3C(CC=C4CC(O)CCC43C)C1C/C(=C\c1ccc(F)cc1)C2=O (configuration not stated)	.	4	.	.	.	.
CCC(C)OC(=O)c1c(N)n(Cc2cccs2)c2nc3ccccc3nc12 (configuration not stated)	16	.	1	.	50*	-16
Cn1c(=O)cc(OCCCC(=O)N2CCC3(CC2)OCCO3)c2ccccc21	6	.	1.2	.	1	7
CC(C)Oc1cccc(NC(=O)c2cccn(Cc3ccc4c(c3)OC(F)(F)O4)c2=O)c1	0	.	1.3	.	19	-11
CCOc1cc(C)cc2oc(=O)c3c(c12)CCC3	.	104*	.	.	.	.
CCCCn1c(N)c(C(=O)NCCN2CCOCC2)c2nc3ccccc3nc21	2	0	2.3*	12	8	10
O=c1c2ccccc2nc(/C=C\c2ccc(O)cc2)n1-c1ccc(O)cc1	.	7	.	.	.	.
CCCCn1c(O)c(C=NCCCN(CC)CC)c(=O)[nH]c1=O	5	0	0.9	-24	46*	0
CC(=O)Oc1ccccc1C(=O)Oc1ccc2c(c1)c(C(C)=O)c(C)n2Cc1ccccc1	.	10	.	.	.	.
CCC(=O)c1cn(Cc2ccccc2C#N)c2ccccc12	7	1	0.8	17	31*	2
CCC(C)NC(=O)c1c(N)n(CC2CCCO2)c2nc3ccccc3nc12 (configuration not stated)	0	4	2*	4	56*	-16
COc1ccc(CNCCc2ccc3c(c2)OCO3)c(OC)c1C	.	-9	.	.	.	.
CCN(CC)CCCN=Cc1c(O)n(CCc2ccc(F)cc2)c(=O)[nH]c1=O	6	-9	1.2	-15	6	4
COc1ccc(-c2ccc(C=C3C(=O)NC(=S)NC3=O)o2)c([N+](=O)[O-])c1	.	42	.	.	.	.
CCCCn1c(O)c(C(C)=NCc2ccc(F)cc2)c(=O)[nH]c1=O	1	-3	0.8	1	11	-2
Cc1ccccc1CN(CCc1ccc2c(c1)OCO2)Cc1ccccc1C	.	4	.	.	.	.
O=C(Nc1cccc(C(F)(F)F)c1)c1cccn(Cc2ccc3c(c2)OC(F)(F)O3)c1=O	8	.	1.3	.	32*	-19
SMILES	PostGolgi yeast	HePTP inh	PLAP activator	tolC growth inh	PostGolgi ctrl	Ecoli WT expand
Clc1cccc(C2NCCc3[nH]cnc32)c1 (configuration not stated)	-28	.	0.8	.	40*	-3
CCCCCCN=C(C)c1c(O)n(CCCC)c(=O)[nH]c1=O	9	-1	1	8	38*	-1
COc1ccc(CCNC(=O)c2c(N)n(CCN3CCOCC3)c3nc4ccccc4nc23)cc1	-3	-9	1.6	50	35*	-9
CC(=NCc1ccco1)c1c(O)n(-c2ccccc2)c(=O)[nH]c1=O	1	.	1.1	.	20	8
CCOc1ccc(-n2c(O)c(C=NCCN(CC)CC)c(=O)[nH]c2=O)cc1	-1	-7	1	-14	36*	0
Cc1ccc(-c2ccc(C=C3C(=O)NC(=S)NC3=O)o2)cc1[N+](=O)[O-]	.	11	.	.	.	.
CC(C)CCNC(=O)c1c(N)n(CC2CCCO2)c2nc3ccccc3nc12 (configuration not stated)	-2	8	2.1*	.	57*	-10
Cc1ccnc(-n2c(C)nc3ccccc3c2=O)c1	2	13	.	5	5	-21
CCCCn1c(O)c(C(CC)=NCc2ccc(F)cc2)c(=O)[nH]c1=O	23	.	0.9	.	31*	4
COCCCn1c(N)c(C(=O)OC(C)COC)c2nc3ccccc3nc21 (configuration not stated)	17	7	1.7	-7	2	-1
Cc1ccc2c(c1)CC1(CN2C)C(=O)NC(=O)N(CCc2ccccc2)C1=O (configuration not stated)	9	.	1.6	.	37*	-3
Nc1c(C(=O)NCCc2ccccc2)c2nc3ccccc3nc2n1CCN1CCOCC1	50*	5	1.7	90*	40*	-23
CN1CCC(N(C)c2nc(-c3ccc([N+](=O)[O-])cc3)nc3ccccc23)CC1	-8	.	1.4	.	-3	6
CN(CC1COc2ccccc2O1)c1nc(-c2cccnc2)nc2ccccc12 (configuration not stated)	6	3	.	24	70*	4
COc1ccc(-c2nc3ccccc3c(=O)n2-c2ncccc2C)cc1	.	-17	.	.	.	.
O=C1NC(=S)N(c2cccc(Br)c2)C(=O)/C1=C/c1ccco1	.	102*	.	.	.	.
C=CCNC(=O)c1c(N)n(Cc2ccco2)c2nc3ccccc3nc12	3	.	1.1	.	13	-15
CCCCn1c(O)c(C(CC)=NCCc2ccccc2)c(=O)[nH]c1=O	24	3	1.1	99*	55*	-8
CCCCn1c(O)c(C=NC2CC3CCC2(C)C3(C)C)c(=O)[nH]c1=O (configuration not stated)	5	5	1	31	63*	-2
CCOc1ccc(N2C(=O)/C(=C/c3ccco3)C(=O)NC2=S)cc1	.	102*	.	.	.	.
COc1ccc(-n2c(O)c(C(C)=NCc3ccco3)c(=O)[nH]c2=O)cc1	-4	0	0.9	-10	38*	-1
Cn1c(O)c(C=NC2CC3CCC2(C)C3(C)C)c(=O)[nH]c1=O (configuration not stated)	-4	5	1.1	2	1	5
CCC(C)NC(=O)c1c(N)n(CCCOC)c2nc3ccccc3nc12 (configuration not stated)	0	5	2*	29	28	-2
Cc1ccc2c(c1)CC1(CN2C)C(=O)NC(=O)N(c2ccccc2C)C1=O (configuration not stated)	-4	7	1.2	-19	3	2
CCOc1ccc(N2C(=O)NC(=O)/C(=C\c3ccc(C)o3)C2=O)cc1	.	-4	.	.	.	.
Cc1ccnc(-n2c(-c3ccccc3)nc3ccccc3c2=O)c1	0	.	1	.	34*	-2

Screening results from PubChem.
